An excerpt weighted towards active compounds, which were near 1% of everything screened.
TLR4-MyD88 BLA: blocks binding of human TLR4 to MyD88. O00206+Q99836. HeLa CL3-4 TLR4/MyD88 BLA complementation, FRET ratio. inhibition, % at 8.4 µM. 0.18% of 200,000 active. AID 861; in the data active = inhibition above about 25%;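 note: 0% = vehicle and 100% = reference inhibitor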
b-catenin transl: alters nuclear translocation of beta-catenin in HeLa cells; immunofluorescence imaging; nuclear translocation activity, % at 5 µM; 0.3% of 190,000 active;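 active = nuclear translocation activity above 50% at 5 µM, with a well cell count of 50 or more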;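 note: per-cell ratio of nuclear to cytoplasmic median beta-catenin stain intensity; plate controls were DMSO negative control for no effect and GSK-3 inhibitor IX positive control for full effect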
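Assay system: human HeLa cells, native beta-catenin; doses: 5 µM primary, 0.02–20 µM confirmation; incubation: compound treatment 24 h, 37°C, 5% CO2; technique: fluorescence imaging of beta-catenin antibody stain plus DAPI; measure: % activation, nuclear-to-cytoplasmic median beta-catenin signal ratio per cell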
TLR9-MyD88 inh: blocks human TLR9 binding to MyD88; 0.21% of 340,000 active; inhibition, % at 4.98 µM; CHO BLA complementation TLR9-MyD88, CCF4 FRET ratio; Q9NR96+Q99836;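 active = inhibition above the mean over all tested compounds plus 3 SD, cut at about 21% in these data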;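 note: 0% = DMSO only wells and 100% = clavulanate BLA inhibitor control wells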
Hsp70 act: switches on Hsp70 transcription | activation, % at 10 µM | 0.04% of 200,000 active | HeLa Hsp70 promoter luciferase reporter, luminescence; scaled: vehicle 0, proteasome-inhibitor control 100% | AID 1203;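 active = activation above the mean across all tested compounds plus 3 SD, cutoff set per campaign, cut at about 5.5% in these data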;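 note: 100% = MG132 at 30 µM as the positive control and 0% = DMSO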
MT stabilizer: microtubule stabilizers in HeLa cells; 0.83% of 200,000 active; HeLa tubulin immunostaining HCS, 24 h; share of cells brighter than vehicle mean+2SD; % tubulin-high responders, % at 10 µM;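 active = plate Z-score above 3 for both tubulin-high and condensed-nucleus cell shares, with cell loss under 80%, at 10 µM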;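 note: anti alpha tubulin signal scored within the nucleus-defined area of each cell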
NOD2-RIPK2 inh: blocks binding of human NOD2 to RIPK2 | O43353 | CHO BLA complementation NOD2-RIPK2, CCF4 ratio | inhibition, % at 4.98 µM | 0.38% of 360,000 active; in the data active = inhibition above about 21%;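 note: 0% = vehicle only and 100% = reference blocker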
Target sequence (O43353 whole entry, looked up): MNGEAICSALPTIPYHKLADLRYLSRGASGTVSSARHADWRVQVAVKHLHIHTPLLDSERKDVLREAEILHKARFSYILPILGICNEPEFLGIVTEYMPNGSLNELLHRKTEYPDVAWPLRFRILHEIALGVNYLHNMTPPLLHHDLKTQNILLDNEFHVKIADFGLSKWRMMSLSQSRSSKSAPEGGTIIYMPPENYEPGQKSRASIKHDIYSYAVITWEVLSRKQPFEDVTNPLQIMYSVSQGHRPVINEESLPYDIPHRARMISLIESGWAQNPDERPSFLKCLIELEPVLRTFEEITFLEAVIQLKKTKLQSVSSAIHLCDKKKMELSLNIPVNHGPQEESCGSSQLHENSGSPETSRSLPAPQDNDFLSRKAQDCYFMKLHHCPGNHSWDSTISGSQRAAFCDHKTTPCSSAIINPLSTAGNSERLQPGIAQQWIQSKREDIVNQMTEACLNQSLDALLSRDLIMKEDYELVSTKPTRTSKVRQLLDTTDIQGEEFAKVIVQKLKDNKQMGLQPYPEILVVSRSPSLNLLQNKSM
TLR9-MyD88 cf: TLR9-MyD88 interaction inhibition, confirmation; shares compounds with TLR9-MyD88 inh; CHO TLR9/MyD88 BLA complementation, CCF4 FRET ratio; inhibition, % at 4.98 µM; 51% of 680 active; AID 540250;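 active = mean inhibition across three repeats above about 21% taken from the earlier screen, limit read from the data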;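 note: blue over green emission ratio reports constitutive TLR9 MyD88 association via BLA complementation; 0% = DMSO vehicle wells and 100% = clavulanate BLA inhibitor wells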
BLA counter-1: counter-screen for TLR9-MyD88 inhibitors: non-selective beta-lactamase inhibitors; CHO-BLA cells, CCF4 FRET ratio, BLA reporter; inhibition, % at 4.98 µM; 7% of 680 active; shares compounds with TLR9-MyD88 inh;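 active = mean inhibition above a 50% cutoff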;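 note: counterscreen of TLR9-MyD88 hits on CMV-driven BLA in CHO-K1 cells; 0% = DMSO alone and 100% = clavulanate blocking BLA; higher means less blue over green ratio so more BLA blockade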
TLR9 CHO tox: counter-screen for TLR9-MyD88 inhibitors: cytotoxicity in CHO cells; shares compounds with TLR9-MyD88 inh; luminescence; inhibition, % at 4.98 µM; 39% of 680 active; in the data active = inhibition above about 11%
NOD2 RIPK2 conf: NOD2-RIPK2 interaction inhibition confirmed; shares compounds with NOD2-RIPK2 inh; CHO cells, NOD2-RIPK2 BLA complementation, CCF4 FRET; inhibition, % at 4.98 µM; 70% of 1,200 active;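 active = mean inhibition across replicates above a set limit taken from the earlier primary screen, cut at about 21% in these data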;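 note: 0% = DMSO-only wells and the high end = clavulanate BLA-blocked wells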
BLA counter-2: hits BLA reporter in NOD2-RIPK2 inhibitor counterscreen | AID 624371 | CHO BLA reporter, CCF4 FRET ratio | 57% of 1,200 active | shares compounds with NOD2-RIPK2 inh | inhibition, % at 4.98 µM;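 active = mean inhibition above the low-control mean inhibition plus three low-control SD, cut at about 11% in these data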;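 note: 0% = DMSO only wells and 100% = clavulanate high control wells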
* hit, by the source's call; i = inactive; x = no result given; ! = not confirmed by another sample.

SMILES	TLR4-MyD88 BLA	b-catenin transl	TLR9-MyD88 inh	Hsp70 act	MT stabilizer	NOD2-RIPK2 inh	TLR9-MyD88 cf	BLA counter-1	TLR9 CHO tox	NOD2 RIPK2 conf	BLA counter-2
O=[N+]([O-])c1cccc(-c2nc(-c3cccs3)c(-c3cccs3)[nH]2)c1	-9	0	-11	0	2	3	x	x	x	x	x
CCN(CC)c1ccc(/C=N/Nc2ccc(C)cc2)c(O)c1	-21	1	10	-1	3	4	x	x	x	x	x
COc1oc(C(=O)NC2CCCCC2)c(-c2ccc(Cl)cc2)c1S(=O)(=O)c1ccccc1	x	x	-6	x	x	-5	x	x	x	x	x
CCC1N=C(SC)NC(C)=C1C(=O)c1ccccc1 (stereo unspecified)	-2	4	6	0	3	-5	x	x	x	x	x
CCOC(=O)c1c(NC(=O)CN2C(=O)NC3(CCCCC3C)C2=O)sc(C)c1C (stereo unspecified)	-8	1	-12	0	2	2	x	x	x	x	x
O=C(Nc1ccc(S(=O)(=O)N2CCCC2)cc1)C1CC(=O)N(CCc2ccccc2)C1 (stereo unspecified)	x	x	0	x	x	9	x	x	x	x	x
O=C(Nc1ccccc1)c1nnsc1S(=O)c1ccc(Cl)cc1 (stereo unspecified)	23	0	23*	0	2	33*	37*	7	97*	78*	25*
c1ccc(-c2cnn3c(-c4ccccc4)c(-c4ccccc4)nc3n2)cc1	13	-1	23*	0	i	9	60*	58*	-3	x	x
COc1ccc(/C=C/c2nc3cc(-c4ccccc4)ccc3o2)cc1O	-6	4	21*	0	2	23*	5	9	11*	20	27*
CC(=O)Nc1ccc(NC(=O)C2CCN(S(C)(=O)=O)CC2)cc1	x	x	-14	x	x	5	x	x	x	x	x
CCOC(=O)c1sc2nc(C)nc(NCc3ccccc3)c2c1C	x	x	-15	x	x	-3	x	x	x	x	x
CCCCC1(CO)C(=O)N(c2ccccc2)N(c2ccccc2)C1=O	x	0	5	x	x	-4	x	x	x	x	x
CCOC1=C2[C@H](c3ccccc3)N(S(=O)(=O)c3ccc(C)cc3)[C@H](C(C)C)[C@H]2n2c(=O)n(-c3ccccc3)c(=O)n2C1	x	x	x	x	x	-13	x	x	x	x	x
NC(=O)/C(=N\OC(=O)c1ccco1)c1nc(-c2ccc(Br)cc2)cs1	19	8	36*	0	3	21*	20	20	8	43*	22*
O=S(=O)(/C=C/C=C/S(=O)(=O)c1ccccc1)c1ccccc1	x	x	26*	x	x	87*	27*	21	98*	77*	38*
COc1ccc(OC)c(NC(=O)c2nc(S(=O)(=O)Cc3ccccc3)ncc2Cl)c1	x	x	57*	x	x	94*	53*	44	99*	102*	49*
Cc1c(Cl)c(=O)n2c(=O)c(Cl)c(C)n12	9	-2	26*	0	5	24*	12	14	1	37*	40*
CN(C)c1ccc(C=O)c(Oc2ccccc2)c1	x	x	-8	x	x	7	x	x	x	x	x
C[N+](C)(C)CCC(=O)N1C/C(=C/c2ccccc2)C(=O)/C(=C\c2ccccc2)C1	x	x	3	x	x	-8	x	x	x	x	x
CCCC(=O)OCCNc1cc(Sc2nccn2C)c2nonc2c1[N+](=O)[O-]	24	4	53*	0	3	71*	71*	16	97*	92*	47*
Oc1ccc2nnc3c(Br)cnn3c2c1	x	x	32*	x	x	44*	27*	31	6	60*	58*
CCCCCCSc1ccc(-c2nc3cnccn3c2NCCCC)cc1	x	x	23*	x	x	24*	48*	50*	-7	68*	77*
O=C(N/N=C/c1cccc2ccccc12)c1cc2ccccc2o1	x	x	23*	x	x	-5	3	-2	4	x	x
Cc1ccc(-c2ccc(=O)n(CC(=O)NCCN(CC(C)C)CC(C)C)n2)cc1	x	x	6	x	x	4	x	x	x	x	x
COc1ccc2oc(=O)c(-c3csc(Nc4cccc(O)c4)n3)cc2c1	15	1	36*	0	3	31*	19	18	-3	28*	47*
SMILES	TLR4-MyD88 BLA	b-catenin transl	TLR9-MyD88 inh	Hsp70 act	MT stabilizer	NOD2-RIPK2 inh	TLR9-MyD88 cf	BLA counter-1	TLR9 CHO tox	NOD2 RIPK2 conf	BLA counter-2
CC[C@]12C(=O)N(C)C[C@H]([C@@H]3C(=O)N(C)C(=O)[C@@H]31)N2C(=O)c1ccc(Cl)c(Cl)c1	x	x	-6	x	x	14	x	x	x	x	x
Cc1ccc(-c2cc(=O)c3ccccc3[nH]2)cc1	5	x	1	0	16	-8	x	x	x	x	x
CCOc1ccc2[nH]c(=O)c(CN(CC3COCCO3)C(=O)c3ccco3)cc2c1 (stereo unspecified)	x	-3	-4	x	x	3	x	x	x	x	x
CCOC(=O)C1=C(C)N=C2SCCC(=O)N2C1c1ccc(OC)cc1 (stereo unspecified)	-1	2	x	0	2	x	x	x	x	x	x
CC(C)(C)c1cc(C2=CSC3=NCCN23)cc(C(C)(C)C)c1O	x	x	21*	x	x	24*	14	16	2	33*	17*
Nc1c(C(=O)c2ccccc2)sc2nsc(SCCN3CCCC3)c12	x	2	28*	x	x	29*	21*	18	9	44*	47*
CC(=O)OCCn1c2nc(=O)[nH]c(=O)c-2nc2cc(C)c(C)cc21	x	1	21*	x	x	23*	5	6	3	20	23*
CC(C)(C)C(=O)Cn1ncc(N2CCOCC2)c(Cl)c1=O	x	x	2	x	x	-1	x	x	x	x	x
CCCCNC(=O)C[C@@H]1C[C@@]2(C(=O)OC)CCCCC=C2N(Cc2ccc(Cl)cc2Cl)C1=O	x	x	x	x	x	2	x	x	x	x	x
Cc1ccccc1NC(=O)/C=C/c1ccc([N+](=O)[O-])s1	19	3	27*	1	6	39*	28*	22	96*	37*	41*
O=C(CCNS(=O)(=O)c1ccc2nsnc2c1)N1CCN(c2ccncc2)CC1	x	x	-1	x	x	5	x	x	x	x	x
Clc1ccccc1/C=N/NC1=Nc2cccc3cccc1c23	14	-2	31*	0	18	36*	13	12	11*	30*	29*
CCOC(=O)C1CCN(C(=O)c2cc3c(-c4ccc(OC)c(OC)c4)nn(C)c3s2)CC1	9	x	13	0	4	-11	x	x	x	x	x
